ChEMBL document CHEMBL1139714, “Effects of alpha-substitutions on structure and biological activity of anticancer chalcones” (Bioorg Med Chem Lett, 2006)

What follows are compounds tested on K562 (assay: Cytotoxicity against human K562 cells after 5 days by MTT assay). Conditions: K562, 120 h.
Type: cell-based
How it was run: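 K562 human chronic myelogenous leukaemia cells were cultured at 37 °C with drug for 5 days, and growth was read by MTT assay. IC50 was taken as the concentration giving 50% inhibition of cell growth.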
`COc1cc(C(=O)/C(C#N)=C/c2ccc(OC)c(OC)c2OC)cc(OC)c1OC` gave an IC50 greater than 10 µM.
`COc1ccc(/C=C(\F)C(=O)c2cc(OC)c(OC)c(OC)c2)cc1O` was tested, and the IC50 was 0.0137 µM.
`CCOC(=O)/C(=C/c1ccc(OC)c(OC)c1OC)C(=O)c1cc(OC)c(OC)c(OC)c1` gave an IC50 greater than 10 µM.
Work on `COc1cc(C(=O)/C(F)=C/c2ccc3c(c2)OCO3)cc(OC)c1OC` yielded an IC50 of 0.8 µM.
`COc1ccc(/C=C(\C#N)C(=O)c2cc(OC)c(OC)c(OC)c2)cc1OC` was tested, and the IC50 was greater than 10 µM.
For `COc1cc(C(=O)/C(F)=C/c2ccc(OC)c(OC)c2OC)cc(OC)c1OC`, the IC50 was 10 µM.
Work on `COc1ccc(/C=C(\C#N)C(=O)c2cc(OC)c(OC)c(OC)c2)cc1O[Si](C)(C)C(C)(C)C` yielded an IC50 greater than 10 µM.
Compound `COc1cc(C(=O)/C(C#N)=C/c2ccc3c(c2)OCO3)cc(OC)c1OC` has an IC50 greater than 10 µM.
`COc1ccc(/C=C(\C#N)C(=O)c2cc(OC)c(OC)c(OC)c2)cc1O` showed an IC50 of 4.2 µM.
`COc1ccc(/C=C(\C#N)C(=O)c2cc(OC)c(OC)c(OC)c2)cc1F` gave an IC50 greater than 10 µM.
Work on `COc1ccc(/C=C(\C#N)C(=O)c2cc(OC)c(OC)c(OC)c2)cc1` yielded an IC50 greater than 10 µM.
Work on `COc1ccc(/C=C(\F)C(=O)c2cc(OC)c(OC)c(OC)c2)c(F)c1` yielded an IC50 of 1.19 µM.
`CCOC(=O)/C(=C\c1ccc(OC)c(O)c1)C(=O)c1cc(OC)c(OC)c(OC)c1` was tested, and the IC50 was 0.87 µM.
`COc1ccc(/C=C(\F)C(=O)c2cc(OC)c(OC)c(OC)c2)cc1Br` showed an IC50 of 6 µM.
Work on `CCOC(=O)/C(=C/c1ccc(OC)c(OC)c1)C(=O)c1cc(OC)c(OC)c(OC)c1` yielded an IC50 greater than 10 µM.
For `COc1ccc(/C=C(\F)C(=O)c2cc(OC)c(OC)c(OC)c2)cc1OC`, the IC50 was 1.21 µM.
For `CCOC(=O)/C(=C/c1ccc(OC)c(O[Si](C)(C)C(C)(C)C)c1)C(=O)c1cc(OC)c(OC)c(OC)c1`, the IC50 was 4.29 µM.
`COc1cc(C(=O)/C(C#N)=C/c2ccc(C(F)(F)F)cc2)cc(OC)c1OC` showed an IC50 greater than 10 µM.
For `COc1ccc(/C=C(\C#N)C(=O)c2cc(OC)c(OC)c(OC)c2)c(F)c1`, the IC50 was greater than 10 µM.
With `CCOC(=O)/C(=C/c1ccc(OC)cc1)C(=O)c1cc(OC)c(OC)c(OC)c1` the IC50 was greater than 10 µM.
Compound `COc1ccc(/C=C(\F)C(=O)c2cc(OC)c(OC)c(OC)c2)cc1F` has an IC50 of 0.77 µM.
Compound `COc1ccc(/C=C(\C#N)C(=O)c2cc(OC)c(OC)c(OC)c2)cc1Br` has an IC50 greater than 10 µM.
Work on `COc1ccc(/C=C(\F)C(=O)c2cc(OC)c(OC)c(OC)c2)cc1` yielded an IC50 of 0.39 µM.

Each compound was assayed against Tubulin (assay: Inhibition of tubulin). Conditions: not given.
Type: protein-complex assay, Homo sapiens
`COc1ccc(/C=C(\F)C(=O)c2cc(OC)c(OC)c(OC)c2)cc1O` gave an IC50 of 0.6 µM.
`COc1ccc(/C=C(\C)C(=O)c2cc(OC)c(OC)c(OC)c2)cc1O` showed an IC50 of 1.8 µM.
`COc1ccc(/C=C/C(=O)c2cc(OC)c(OC)c(OC)c2)cc1O` gave an IC50 of 10 µM.
`COc1ccc(/C=C(\F)C(=O)c2cc(OC)c(OC)c(OC)c2)cc1` was tested, and the IC50 was 4.6 µM.
